Assay outcomes as filed in PubChem BioAssay.
The list is not random: actives were taken first. Their share in the collection is about 2.1%.
APJ antag: APJ receptor antagonism; P35414; CHO-K1 APJ beta-arrestin complementation, luminescence; inhibition, % at 20 µM; actives 0.32% (n = 330,000); AID 2521;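 active = inhibition above about 40% at 20 µM, limit read from the data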;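 note: cells challenged with 10 nM apelin-13 agonist together with compound; plate controls were apelin-13 plus DMSO wells for no effect and DMSO wells lacking apelin-13 for full effect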
EBI2 block: blocks human EBI2 receptor beta-arrestin signaling; EBI2 beta-arrestin recruitment, luminescence, 7a,25-OHC stimulated; inhibition, % at 5 µM; actives 0.81% (n = 360,000); in the data active = inhibition above about 38%;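 note: enzyme fragment complementation signal reports receptor beta-arrestin coupling in cells; 0% = agonist plus DMSO wells and 100% = wells without agonist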
HTR2A ag: activates the mouse 5-HT2A serotonin receptor. P35363. actives 0.66% (n = 360,000). activation, % at 7.6 µM. CHO-K1 mHTR2A beta-arrestin complementation, luminescence; percent of 30 µM serotonin response. AID 624169;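 active = activation above a run cutoff, the mean activation of all tested compounds plus 3 SD, cut at about 14% in these data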;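 note: 0% = plate median of compound wells and 100% = 30 µM serotonin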
CCR6 antag: blocks CCL20-driven beta-arrestin recruitment at human CCR6. CHO-K1 CCR6 PathHunter beta-arrestin, luminescence, CCL20-stimulated. actives 0.49% (n = 340,000). P51684. inhibition, % at 20 µM;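 active = compounds whose inhibition of the agonist-driven luminescence signal at 20 µM reaches about 50%, limit read from the data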;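 note: cells stimulated with CCL20 at 14 nM final; plate controls were DMSO with CCL20 for no effect and DMSO without agonist for full effect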
Target sequence (P51684 whole entry, looked up): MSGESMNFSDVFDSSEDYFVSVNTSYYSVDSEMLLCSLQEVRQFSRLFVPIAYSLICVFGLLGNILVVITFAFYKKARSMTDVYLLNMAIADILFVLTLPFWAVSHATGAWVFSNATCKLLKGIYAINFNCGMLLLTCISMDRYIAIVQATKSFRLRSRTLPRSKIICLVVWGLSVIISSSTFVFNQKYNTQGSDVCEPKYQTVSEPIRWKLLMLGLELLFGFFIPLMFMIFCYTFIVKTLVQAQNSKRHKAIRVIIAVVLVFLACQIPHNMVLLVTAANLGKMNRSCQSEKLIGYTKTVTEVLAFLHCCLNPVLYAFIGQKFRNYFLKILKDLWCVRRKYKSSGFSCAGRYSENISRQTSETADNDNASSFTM
APJ ag: APJ receptor agonism. CHO-K1 APJ PathHunter beta-arrestin, luminescence; 0% DMSO wells, 100% apelin. activation, % at 20 µM. AID 2520. P35414. actives 0.11% (n = 330,000);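 active = activation more than six SD over the plate average, tested at 20 µM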;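 note: 0% = DMSO alone and 100% = apelin-13 at 10 nM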
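system = engineered CHO-K1 APJ arrestin reporter cells | input = 1000 cells per well | timing = overnight seeding, 90 min compound at 25 °C, 1 h detection | measured by = enzyme-fragment complementation luminescence | read-out = beta-arrestin recruitment to APJ as agonist activity, luminescent signal | control set = negative DMSO alone, positive Apelin-13 at 10 nM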
CXCR6 inh: CXCR6 (human) receptor inhibition | actives 0.36% (n = 360,000) | CHO-K1 PathHunter CXCR6 beta-arrestin, luminescence | O00574 | inhibition, % at 20 µM | AID 602244; in the data active = inhibition above about 34%, passing the limit was not always enough;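 note: antagonist mode with CXCL16 agonist at 10 nM final; 0% = 10 nM CXCL16 with DMSO and 100% = unstimulated wells without agonist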
OPRM1 ag: activates human mu opioid receptor in HTR2A counterscreen; shares compounds with HTR2A ag; U2OS OPRM1 beta-arrestin PathHunter, luminescence; DMSO 0%, DAMGO 9.3 µM 100%; activation, % at 9.3 µM; actives 5.3% (n = 2,300); AID 624380;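 active = mean activation above the mean of DMSO-only wells plus 3 SD, cut at about 0.5% in these data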
Target sequence (P35372 whole entry, looked up): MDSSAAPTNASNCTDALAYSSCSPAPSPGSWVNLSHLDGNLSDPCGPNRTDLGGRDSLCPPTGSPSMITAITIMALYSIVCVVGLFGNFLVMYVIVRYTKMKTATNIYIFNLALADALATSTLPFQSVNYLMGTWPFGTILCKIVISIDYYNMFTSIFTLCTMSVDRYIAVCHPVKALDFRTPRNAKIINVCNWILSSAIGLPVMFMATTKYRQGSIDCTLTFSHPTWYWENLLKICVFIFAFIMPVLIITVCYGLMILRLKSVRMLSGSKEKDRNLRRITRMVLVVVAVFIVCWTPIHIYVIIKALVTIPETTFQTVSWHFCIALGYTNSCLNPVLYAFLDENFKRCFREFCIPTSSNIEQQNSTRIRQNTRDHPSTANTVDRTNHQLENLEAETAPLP
m5-HT2A ag conf: confirmation of mouse HTR2A serotonin receptor agonists. shares compounds with HTR2A ag. CHO-K1 PathHunter beta-arrestin recruitment, luminescence; DMSO 0%, 30 µM serotonin 100%. activation, % at 7.6 µM. actives 19% (n = 2,300);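 active = mean activation across triplicates above the hit threshold derived in the original primary screen, cut at about 15% in these data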
EBI2 conf: EBI2 (human) antagonism, single concentration confirmation; shares compounds with EBI2 block; EBI2 beta-arrestin luminescence, 7a,25-OHC antagonism; inhibition, % at 5 µM; actives 29% (n = 2,400);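 active = inhibition of at least 50%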
EBI2 ag: EBI2 agonism counter-screen; shares compounds with EBI2 block; activation, % at 5 µM; 2,400 tested, under 10 active; EBI2-expressing cells, agonist mode, luminescence, 60 min; 0% vehicle, 100% 7α,25-dihydroxycholesterol control; AID 652000;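 active = activation of at least 50%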
bGal cs: counter-screen for EBI2 antagonists: E. coli beta-galactosidase inhibition; shares compounds with EBI2 block; purified beta-galactosidase, luminescent Galacton Star, 15 min; inhibition, % at 5 µM; actives 1% (n = 2,400); AID 652176;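 active = replicate-average signal at least 3 plate SD below neutral wells, shown as high inhibition, flagging enzyme-inhibiting false positives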;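 note: 0% = DMSO wells with enzyme and 100% = wells lacking enzyme; higher means stronger loss of beta-gal luminescence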
Active calls of the source: *; x = no result shown.

SMILES | APJ antag | EBI2 block | HTR2A ag | CCR6 antag | APJ ag | CXCR6 inh | OPRM1 ag | m5-HT2A ag conf | others
CC(=O)c1ccc(NC(=O)CCNS(=O)(=O)c2cccc3nonc23)cc1 | 1.0 | -7.7 | 36.1* | 1.6 | -1.2 | -5.1 | -0.7 | -4.3
CCN(CC)CC(=O)c1c(N)n(Cc2ccccc2)c(=O)n(C)c1=O | -4.7 | -6.7 | 0.7 | 0.6 | -2.9 | -8.3 | x | x
Cc1ccc(-c2csc(NC(=O)C3CSC4(C)CCC(=O)N34)n2)cc1 (stereo unspecified) | -12.3 | 1.5 | 3.7 | -7.4 | -4.3 | -4.0 | x | x
CCC(CC)c1nnc(NC(=O)Cc2c[nH]c3ccccc23)s1 | x | -2.6 | -0.7 | x | x | -7.4 | x | x
Nc1ccc2c(c1)Cc1cc([N+](=O)[O-])ccc1-2 | 13.9 | 0.9 | -1.3 | 17.1 | -3.3 | 5.6 | x | x
Cc1cccc(C(=O)N2CCN(Cc3ccc4c(c3)OCO4)CC2)c1 | 6.4 | 6.1 | 14.8* | -3.4 | -0.3 | -10.1 | 0.2 | 7.2
C=CCN(C(=O)C1CSC2(C)CCC(=O)N12)c1nc(-c2ccccc2)cs1 (stereo unspecified) | 27.3 | 48.1* | -2.0 | 11.0 | 0.5 | 10.8 | x | x | EBI2 conf=63.5*;EBI2 ag=-0.9;bGal cs=-19.0
CN(C(=O)CSc1ccc(S(=O)(=O)N2CCCCC2)cn1)c1ccccc1 | 0.5 | -0.5 | -1.3 | 9.9 | -5.0 | 6.0 | x | x
CCOC(=O)/C(C#N)=C/c1c(Oc2cc(C)cc(C)c2)nc2ccccn2c1=O | -1.8 | 50.5* | 1.3 | 12.0 | -1.2 | 4.7 | x | x | EBI2 conf=34.2;EBI2 ag=0.8;bGal cs=1.6
O=C(OCc1ccc(O)cc1)c1c(-c2ccsc2)oc2ccc(N3CCOCC3)cc12 | 1.9 | 1.1 | -1.2 | -1.4 | 18.3 | -4.1 | x | x
CCOc1ccccc1N1CC(C(=O)Nc2ccccc2CC)CC1=O (stereo unspecified) | -13.4 | 4.4 | -5.0 | 8.1 | -2.5 | -3.8 | x | x
Oc1cccc(/C=C/c2ccc3cccc(O)c3n2)c1 | -9.9 | -6.2 | -6.2 | 31.4 | 0.4 | 30.4 | x | x
CCc1ccc(C(=O)COC(=O)CNC(=O)c2ccc(Br)o2)cc1 | 8.2 | -4.9 | -1.8 | 12.1 | -2.7 | -6.4 | x | x
CCn1c(C2CC(=O)N(Cc3ccccc3)C2)nc2ccccc21 (stereo unspecified) | -0.5 | 11.6 | 40.5* | 9.0 | 6.9 | 1.6 | -0.2 | -3.8
O=C(NCCc1ccccc1)C1CCCN(c2ncnc3c2nc2n3CCCCC2)C1 (stereo unspecified) | -39.9 | -2.3 | 14.5* | 12.0 | -2.9 | -3.3 | -0.7 | -5.0
OC(COc1ccc2cc(Br)ccc2c1)CN1CCN(c2ccccn2)CC1 (stereo unspecified) | 15.7 | 82.0* | 24.2* | -5.7 | -2.8 | -13.2 | -0.2 | 107.8* | EBI2 conf=49.4;EBI2 ag=1.2;bGal cs=-13.0
O=C(c1ccc(Br)o1)N1CCN(Cc2ccc3c(c2)OCO3)CC1 | 11.8 | 2.7 | 16.7* | 12.7 | 0.9 | 0.5 | 0.8* | 19.6*
Cc1cccc(C)c1-n1nnnc1C(C1CC1)N1CCN(C/C=C/c2ccccc2)CC1 (stereo unspecified) | x | 44.2* | 29.7* | x | x | 11.4 | 0.1 | 57.2* | EBI2 conf=18.2;EBI2 ag=-1.3;bGal cs=0.5
COc1cccc(C(=O)Nc2nnc(C(C)C)s2)c1 | 9.7 | -1.6 | 21.6* | 2.2 | 1.5 | -17.0 | -0.5 | -3.4
CC(=O)N1N=C(c2ccccc2)CC1c1cn(Cc2ccccc2)c2ccccc12 (stereo unspecified) | -2.1 | 49.4* | 1.6 | 18.5 | -1.3 | 7.7 | x | x | EBI2 conf=28.9;EBI2 ag=-0.6;bGal cs=-1.5
CCOC(=O)C1(CC2CC2)CCN(S(=O)(=O)/C=C/c2ccccc2)CC1 | -22.0 | 15.4 | -0.7 | 10.2 | -2.0 | -3.7 | x | x
CC1CCCN(c2ccc(C(=O)Nc3ccc4c(c3)OCO4)cc2[N+](=O)[O-])C1 (stereo unspecified) | 18.7 | 45.9* | 38.4* | 32.4 | -1.0 | 14.9 | -0.7 | 9.3 | EBI2 conf=33.9;EBI2 ag=0.8;bGal cs=7.6
O=C(CNC(=S)N(CCCN1CCOCC1)Cc1cccs1)N1CCCCCC1 | -14.5 | -10.0 | -2.1 | -18.3 | 0.7 | -5.8 | x | x
CCC(c1nnnn1-c1c(C)cccc1C)N1CCN(C/C=C/c2ccccc2)CC1 (stereo unspecified) | x | 58.2* | 27.1* | x | x | 10.4 | 0.1 | 78.4* | EBI2 conf=27.7;EBI2 ag=0.3;bGal cs=1.4
CCCCc1nnc(NC(=O)CSc2nc(=O)cc(N)n2-c2ccccc2)s1 | -14.3 | 1.0 | 16.3* | -8.0 | -4.2 | -1.4 | -0.6 | -2.3
SMILES | APJ antag | EBI2 block | HTR2A ag | CCR6 antag | APJ ag | CXCR6 inh | OPRM1 ag | m5-HT2A ag conf | others
CCc1c(C)nn(C(=O)/C(C#N)=C\N(C)C)c1C | 0.1 | -0.7 | 42.4* | 0.8 | 0.5 | 4.4 | -0.1 | 1.8
CC(=O)N1CCOc2cc(S(=O)(=O)N3CCN(c4ccccc4)CC3)c(Cl)cc21 | -4.1 | -5.7 | 24.7* | 6.9 | -4.1 | -0.3 | -0.6 | -5.3
O=C(C[C@H]1C/C=C\CCC(=O)OC[C@H]2CCCN2C1=O)NCCO | 11.3 | 1.3 | 19.5* | 1.5 | -2.0 | -0.9 | -0.6 | -3.3
Cc1onc(-c2ccccc2)c1C(=O)Nc1ccc(N2CCOCC2)cc1 | -3.2 | -7.6 | -9.6 | 6.4 | -0.2 | 2.4 | x | x
CC(C)CC(=O)N1CCN(Cc2ccc3c(c2)OCO3)CC1 | -8.6 | 5.4 | 18.5* | 15.2 | 0.6 | -6.0 | 0.6* | 36.4*
Cc1ccccc1NC(=O)c1cccc(NC(=O)c2ccco2)c1 | 5.1 | 8.2 | 14.9* | -3.0 | -0.7 | 12.8 | -0.6 | -0.4
O=C(CSc1nc2ccc(Nc3nc(N4CCOCC4)nc(N4CCOCC4)n3)cc2s1)Nc1ccccc1F | -35.3 | 4.2 | 15.5* | -9.3 | 16.0 | -7.3 | -0.3 | -2.1
COc1ccc2[nH]c(C)c(CCNC(=S)Nc3ccccc3C)c2c1 | -60.8 | 5.5 | 16.5* | 1.7 | -2.0 | 6.9 | -0.5 | -3.6
Nc1ccn([C@@H]2O[C@H](C(=O)Nc3cc(C(F)(F)F)cc(C(F)(F)F)c3)[C@@H](O)[C@H]2O)c(=O)n1 | x | -11.1 | -0.1 | x | x | -1.6 | x | x
